Experimental data as given in paper PMC3709443 (Natural product communications, 2009).
Values after ≈ are worked out from the molar mass of the structure shown. Read-outs that look alike come from different tables or passages of the source.

What was measured:
[1] = test system: P. falciparum W2 (chloroquine-resistant clone); experiment: Antimalarial parasite LDH assay, W2 strain; type: cell-based, Plasmodium falciparum; conditions: for P. falciparum W2 IC50: chloroquine-resistant clone, 72 h, pLDH readout; for IC50: Plasmodium falciparum, W2, 72 h, read-out: P. falciparum W2 IC50
[2] = test system: Leishmania donovani promastigotes; experiment: Antileishmanial assay; type: cell-based; conditions: for L. donovani IC50 / L. donovani IC90: promastigotes, 26°C, 72 hours; for IC50 / IC90: Leishmania donovani, 72 h; for IC50: read-out: L. donovani IC50; for IC90: read-out: L. donovani IC90
Summary of the method: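 L. donovani promastigote culture at 2×10^6 cells/mL exposed to diluted test compound in 96-well format. Incubation 26°C, 72 h. Growth read by Alamar blue. IC50 computed from the growth-inhibition curve. Pentamidine and amphotericin B served as reference agents.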

[3] = test system: SK-OV-3: Human ovarycarcinoma; experiment: Cytotoxicity assay; type: cell-based; conditions: for SK-OV-3 IC50: 48 hours, Neutral Red
Summary of the method: (§1)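 ATCC-sourced cells seeded at 25000 cells/well and incubated 24 h. Test compound was then added at various concentrations for a further 48 h. Viable cells were measured by a modified Neutral Red procedure. IC50 was determined from dose-response curves of percent growth inhibition. Doxorubicin was the positive control and DMSO the vehicle control.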

[4] = test system: methicillin-resistant Staphylococcus aureus ATCC 43300 (MRS); experiment: Antimicrobial susceptibility assay, MRS; type: cell-based; conditions: for MRS IC50: first value of IC50/MIC
Summary of the method: (§2)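 Modified CLSI broth dilution with test compound dissolved in DMSO and serially diluted in 20% DMSO/saline, in duplicate. Inoculum prepared to target CFU/mL. Plates read at 630 nm before and after incubation. IC50 from percent growth vs concentration. MIC is the lowest concentration with no detectable growth. MBC is the lowest concentration giving no growth when 5 μL from clear wells is subcultured on agar. Ciprofloxacin control.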

[5] = test system: VERO cells (monkey kidney fibroblasts); experiment: Cytotoxicity to VERO cells; type: cell-based; conditions: for VERO cells IC50: Table 2, maximum dose tested 4760 ng/mL; for IC50: Primates, Vero
[6] = test system: SK-MEL: Human malignant melanoma; experiment: Cytotoxicity assay; type: cell-based; conditions: for SK-MEL IC50: 48 hours, Neutral Red
Summary of the method: as §1

[7] = test system: LLC-PK11: Pig kidney epithelial; experiment: Cytotoxicity assay; type: cell-based; conditions: 48 hours; Neutral Red
Summary of the method: as §1

[8] = test system: KB: Human epidermoid carcinoma; experiment: Cytotoxicity assay; type: cell-based; conditions: for KB IC50: 48 hours, Neutral Red
Summary of the method: as §1

[9] = test system: P. falciparum D6 (chloroquine-sensitive clone); experiment: Antimalarial parasite LDH assay, D6 strain; type: cell-based, Plasmodium falciparum; conditions: for P. falciparum D6 IC50: chloroquine-sensitive clone, 72 h, pLDH readout; for IC50: Plasmodium falciparum, D6, 72 h, read-out: P. falciparum D6 IC50
[10] = test system: Aspergillus fumigatus ATCC 90906; experiment: Antimicrobial susceptibility assay, A. fumigatus; type: cell-based; conditions: for A. fumigatus IC50: first value of IC50/MIC
Summary of the method: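 Modified CLSI broth dilution. Test compound dissolved in DMSO, serially diluted in 20% DMSO/saline and plated in duplicate. Inoculum prepared in assay medium to target CFU/mL. Fluorescence (544ex/590em) read before and after incubation. IC50 from percent growth vs concentration. MIC is the lowest concentration with no detectable growth. MFC is taken from 5 μL of each clear well subcultured on agar. Amphotericin B control.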

[11] = test system: Cryptococcus neoformans ATCC 90113; experiment: Antimicrobial susceptibility assay, C. neoformans; type: cell-based; conditions: for C. neoformans IC50: first value of IC50/MIC, 50% inhibition of growth; for C. neoformans MIC: second value of IC50/MIC, no detectable growth
Summary of the method: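 Modified CLSI broth dilution. Test compound in DMSO, serially diluted in 20% DMSO/saline, duplicate wells. Inoculum in assay medium to target CFU/mL, with growth, solvent and media controls. Absorbance at 630 nm before and after incubation. IC50 from percent growth vs concentration. MIC is the lowest concentration without detectable growth. MFC comes from 5 μL of clear wells plated on agar, no growth. Amphotericin B control.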

[12] = test system: BT-549: Human ductal carcinoma; experiment: Cytotoxicity assay; type: cell-based; conditions: for BT-549 IC50: 48 hours, Neutral Red
Summary of the method: as §1

[13] = test system: Escherichia coli ATCC 35218; experiment: Antimicrobial susceptibility assay, E. coli; type: cell-based; conditions: for E. coli IC50: first value of IC50/MIC
Summary of the method: as §2

[14] = test system: Mycobacterium intracellulare ATCC 23068; experiment: Antimicrobial susceptibility assay, M. intracellulare; type: cell-based; conditions: for M. intracellulare IC50: first value of IC50/MIC
Summary of the method: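 Modified Alamar Blue procedure within modified CLSI methods. Test compound in DMSO, serially diluted in 20% DMSO/saline, duplicate wells. Inoculum in assay medium to target CFU/mL. Fluorescence 544ex/590em read before and after incubation. IC50 from percent growth vs concentration. MIC is the lowest concentration with no detectable growth. MBC from 5 μL of clear wells subcultured on agar. Ciprofloxacin control.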

| Molecule | P. falciparum W2 IC50 [1] [µg/mL] | L. donovani IC50 [2] [µg/mL] | L. donovani IC90 [2] [µg/mL] | SK-OV-3 IC50 [3] [µg/mL] | MRS IC50 [4] | VERO cells IC50 [5] | SK-MEL IC50 [6] [µg/mL] | LLC-PK11 IC50 [7] [µg/mL] | KB IC50 [8] [µg/mL] | P. falciparum D6 IC50 [9] [µg/mL] | A. fumigatus IC50 [10] | C. neoformans IC50 [11] [µg/mL] | C. neoformans MIC [11] [µg/mL] | BT-549 IC50 [12] [µg/mL] | E. coli IC50 [13] | M. intracellulare IC50 [14] | also measured |
| --- | --- | --- | --- | --- | --- | --- | --- | --- | --- | --- | --- | --- | --- | --- | --- | --- | --- |
| 6-Hydroxy-5-normethylbudmunchiamine K [Compound 4] | 0.27 | 2.1 | 7 | 6.2 | 20.0 µg/mL | NC (NC = Not cytotoxic (up to the maximum dose tested of 4760 ng/mL)) | 5.7 | 6.0 | 5.4 | 0.12 | -/- (- =Not Active) | 6.0 | 10.0 | 6.0 | -/- (- =Not Active) | 20.0 µg/mL | antimicrobial activity against C. neoformans in words [11]: weakly active |
| 6-Hydroxybudmunchiamine K [Compound 2] | 0.22 | 3.4 | 7 | 6.5 | -/- (- =Not Active) | NC (NC = Not cytotoxic (up to the maximum dose tested of 4760 ng/mL)) | 5.8 | 5.3 | 6.0 | 0.16 | -/- (- =Not Active) | 10.0 | 20.0 | 6.0 | -/- (- =Not Active) | -/- (- =Not Active) | antimicrobial activity against C. neoformans in words [11]: weakly active |
| C[C@@H]1[C@H](O)[C@@H](C)/C=C/C=C/C=C/C=C/C=C/C=C/C=C/[C@H](O[C@@H]2O[C@H](C)[C@@H](O)[C@H](N)[C@@H]2O)C[C@@H]2O[C@](O)(C[C@@H](O)C[C@@H](O)[C@H](O)CC[C@@H](O)C[C@@H](O)CC(=O)O[C@H]1C)C[C@H](O)[C@H]2C(=O)O [Amphotericin B, amphotericin B, reference compound] |  |  |  |  |  |  |  |  |  |  |  |  |  |  |  |  | IC50 [2]: 0.32 µg/mL (≈ 0.346 µM); IC90 [2]: 0.8 µg/mL (≈ 0.866 µM); IC50 ([10]; Aspergillus fumigatus, ATCC90906, read-out: A. fumigatus IC50): 0.6 µg/mL (≈ 0.649 µM); MIC ([10]; Aspergillus fumigatus, ATCC90906, read-out: A. fumigatus MIC): 1.25 µg/mL (≈ 1.35 µM); IC50 ([11]; Cryptococcus neoformans, ATCC90113, read-out: C. neoformans IC50): 0.8 µg/mL (≈ 0.866 µM); MIC ([11]; Cryptococcus neoformans, ATCC90113, read-out: C. neoformans MIC): 1.25 µg/mL (≈ 1.35 µM) |
| C[C@@H]1CC[C@H]2[C@@H](C)C(=O)O[C@@H]3O[C@@]4(C)CC[C@@H]1[C@]32OO4 [Artemisinin, artemisinin, reference compound] |  |  |  |  |  |  |  |  |  |  |  |  |  |  |  |  | IC50 [1]: 0.006 µg/mL (≈ 0.0213 µM); IC50 ([5]; read-out: VERO cells IC50): > 4.76 µg/mL; IC50 [9]: 0.01 µg/mL (≈ 0.0354 µM) |
| CCN(CC)CCCC(C)Nc1ccnc2cc(Cl)ccc12 (stereo not drawn) [Chloroquine, chloroquine, reference compound] |  |  |  |  |  |  |  |  |  |  |  |  |  |  |  |  | IC50 [1]: 0.135 µg/mL (≈ 0.422 µM); IC50 ([5]; read-out: VERO cells IC50): > 4.76 µg/mL; IC50 [9]: 0.015 µg/mL (≈ 0.0469 µM) |
| O=C(O)c1cn(C2CC2)c2cc(N3CCNCC3)c(F)cc2c1=O [Ciprofloxacin, ciprofloxacin, reference compound] |  |  |  |  |  |  |  |  |  |  |  |  |  |  |  |  | IC50 ([4]; Staphylococcus aureus, ATCC43300, read-out: MRS IC50): 0.09 µg/mL (≈ 0.272 µM); MIC ([4]; Staphylococcus aureus, ATCC43300, read-out: MRS MIC): 0.5 µg/mL (≈ 1.51 µM); IC50 ([13]; Escherichia coli, ATCC35218, read-out: E. coli IC50): 0.004 µg/mL (≈ 0.0121 µM); IC50 ([14]; Mycobacterium intracellulare, ATCC23068, read-out: M. intracellulare IC50): 0.5 µg/mL (≈ 1.51 µM); MIC ([14]; Mycobacterium intracellulare, ATCC23068, read-out: M. intracellulare MIC): 1 µg/mL (≈ 3.02 µM) |
| CCCCCCCCCCCCCCCC1CC(=O)NCCCN(C)CCCCN(C)CCCN1 (stereo not drawn) [Compound 3, 5-Normethylbudmunchiamine K] | 0.21 | 0.8 | 1.3 | 4.8 | 6.5 µg/mL | 3 µg/mL | 2.0 | 2.5 | 2.3 | 0.14 | -/- (- =Not Active) | 1.0 | 2.5 | 2.0 | 6.5 µg/mL | 4.0 µg/mL | antileishmanial activity compared with pentamidine ([2]; in words): more potent than pentamidine; MRS MIC ([4]; second value of IC50/MIC): 10.0 µg/mL; E. coli MIC ([13]; second value of IC50/MIC): 10.0 µg/mL; M. intracellulare MIC ([14]; second value of IC50/MIC): 20.0 µg/mL |
| COc1cccc2c1C(=O)c1c(O)c3c(c(O)c1C2=O)C[C@@](O)(C(=O)CO)C[C@@H]3O[C@H]1C[C@H](N)[C@H](O)[C@H](C)O1 [Doxorubicin, reference compound] |  |  |  |  |  |  |  |  |  |  |  |  |  |  |  |  | IC50 ([3]; Homo sapiens, SK-OV-3, 48 h, read-out: SK-OV-3 IC50): 0.9 µg/mL (≈ 1.66 µM); IC50 ([5]; 48 h, read-out: VERO IC50): > 5 µg/mL; IC50 ([6]; Homo sapiens, 48 h, read-out: SK-MEL IC50): 0.85 µg/mL (≈ 1.56 µM); IC50 ([8]; Homo sapiens, 48 h, read-out: KB IC50): 0.9 µg/mL (≈ 1.66 µM); IC50 ([12]; Homo sapiens, BT-549, 48 h, read-out: BT-549 IC50): 0.9 µg/mL (≈ 1.66 µM) |
| N=C(N)c1ccc(OCCCCCOc2ccc(C(=N)N)cc2)cc1 [Pentamidine, reference compound] |  |  |  |  |  |  |  |  |  |  |  |  |  |  |  |  | IC50 [2]: 2.1 µg/mL (≈ 6.17 µM); IC90 [2]: 4 µg/mL (≈ 11.7 µM) |
